Data reported in ChEMBL document CHEMBL2069254, “Synthesis and one-electron reduction characteristics of radiation-activated prodrugs possessing two 5-fluorodeoxyuridine units” (Bioorg Med Chem, 2012).
Activity calls are given as the source filed them. The rule behind the calls is not given here.

Columns and labels:
[1] = Radiation stability assessed as 5-fluorodeoxyuridine formation at 100 uM after exposing to 6.0 Gy/min X-ray irradiation aqueous solution containing 2-methyl-2-propanol under aerobic conditions by HPLC; assay type: physicochemical; conditions: buffer
[2] = Radiation stability assessed as compound decomposition at 100 uM after exposing to 6.0 Gy/min X-ray irradiation aqueous solution containing 2-methyl-2-propanol under hypoxic conditions by HPLC; assay type: physicochemical; conditions: buffer
[3] = Radiation stability assessed as 5-fluorodeoxyuridine formation at 100 uM after exposing to 6.0 Gy/min X-ray irradiation aqueous solution containing 2-methyl-2-propanol under hypoxic conditions by HPLC; assay type: physicochemical; conditions: buffer
[4] = Radiation stability assessed as compound decomposition at 100 uM after exposing to 6.0 Gy/min X-ray irradiation aqueous solution containing 2-methyl-2-propanol under aerobic conditions by HPLC; assay type: physicochemical; conditions: buffer
A549 [5] = test: Cytotoxicity against human A549 cells after 72 hrs by microplate reader method; assay type: functional, cell-based; conditions: A549, 72 h
In short: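 A549 cells grown in DMEM with 10% FBS and 1% streptomycin/penicillin, seeded at 1500 cells/well, cultured 24 h at 37 °C in 5% CO2/95% air. Exposed to a concentration series under aerobic conditions for 72 h. Viability read by WST-8 (CCK-8) after 30 min at 37 °C; IC50 estimated from viability curves.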

A549 [6] = test: Cytotoxicity against human A549 cells exposed to 1 uM compound pre-irradiated 30 to 120 Gy/min X-ray irradiation measured after 72 hrs under hypoxic conditions by microplate reader method; assay type: functional, cell-based
In short: (§1)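 Compound dissolved in DMEM and X-irradiated (6.0 Gy/min) in a sealed glass ampoule at ambient temperature, under hypoxic or aerobic conditions. A549 cells were seeded at 1500 cells/well and grown 24 h at 37 °C aerobically, then incubated with the irradiated solution aerobically for 72 h. Viability read by WST-8 (CCK-8). Mean ± S.D., n = 6.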

A549 [7] = test: Cytotoxicity against human A549 cells exposed to 1 uM compound pre-irradiated 30 to 120 Gy/min X-ray irradiation measured after 72 hrs under aerobic conditions by microplate reader method; assay type: functional, cell-based; in short: as §1
A549 [8] = test: Cytotoxicity against human A549 cells incubated with 125 uM compound for 12 hrs followed by pre-irradiated 30 to 6 Gy/min X-ray irradiation measured after 72 hrs under hypoxic conditions by microplate reader method; assay type: functional, cell-based
In short: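 A549 cells seeded at 1500 cells/well and held 6 h at 37 °C under hypoxia (<0.3% O2). Compound added, then 12 h hypoxic incubation at 37 °C. Plates kept hypoxic and X-irradiated at 6 Gy, then incubated 72 h aerobically. Viability read by WST-8 (CCK-8). Mean ± S.D., n = 9.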

| Drug metabolism [1] | Drug degradation [2] | Drug metabolism [3] | Drug degradation [4] | Structure (SMILES) | IC50 (A549 [5]) | Activity (A549 [6]) | Activity (A549 [7]) | Activity (A549 [8]) |
| --- | --- | --- | --- | --- | --- | --- | --- | --- |
| 1.4 nmol/J | 148.8 nmol/J | < 1 nmol/J | 140.3 nmol/J | O=c1c(F)cn([C@H]2C[C@H](O)[C@@H](CO)O2)c(=O)n1CCCn1c(=O)c(F)cn([C@H]2C[C@H](O)[C@@H](CO)O2)c1=O |  |  |  |  |
| 26.2 nmol/J | 291 nmol/J | 115.3 nmol/J | 177.2 nmol/J | CC(C(=O)C(C)n1c(=O)c(F)cn([C@H]2C[C@H](O)[C@@H](CO)O2)c1=O)n1c(=O)c(F)cn([C@H]2C[C@H](O)[C@@H](CO)O2)c1=O (stereo not given in full) | 1040 nM |  |  |  |
|  | 312.5 nmol/J | 50.9 nmol/J |  | CC(=O)Cn1c(=O)c(F)cn([C@H]2C[C@H](O)[C@@H](CO)O2)c1=O |  |  |  |  |
|  |  |  |  | O=c1[nH]c(=O)n([C@H]2C[C@H](O)[C@@H](CO)O2)cc1F [FLOXURIDINE] | 12.4 nM |  |  |  |
| 14.5 nmol/J | 319.1 nmol/J | 125.9 nmol/J | 173.6 nmol/J | O=C(Cn1c(=O)c(F)cn([C@H]2C[C@H](O)[C@@H](CO)O2)c1=O)Cn1c(=O)c(F)cn([C@H]2C[C@H](O)[C@@H](CO)O2)c1=O | 4660 nM | Active | inactive | inactive |
